Assay results gathered from unrelated publications.
Lines come from different studies, so protocols differ.
Target: MAP kinase-activated protein kinase 2 (MAPKAPK2, Homo sapiens, UniProt P49137)

Clc1ccc(Nc2nnc(Cc3ccncc3)c3ccccc23)cc1  remaining signal (cell-free assay; 0.5 µM): 98.8%
C[C@H](c1ccnc(Nc2nc3ccc(-c4cc(N(C)C)ncn4)cc3[nH]2)c1)N1CCN(C(=O)CC(F)(F)F)CC1  remaining binding (cell-free assay, competition with immobilised ligand; 0.1 µM): 100%
CCN(CC)c1ccc(C2=NNC(=O)CC2C)cc1[N+](=O)[O-] (stereo not shown)  remaining activity (enzyme activity, inhibitor; 10 µM): 86%
CC(C)(C)c1nc(-c2cccc(NS(=O)(=O)c3c(F)cccc3F)c2F)c(-c2ccnc(N)n2)s1  remaining activity (enzyme activity, inhibitor, radiometric; 1 µM): 69%
CCS(=O)(=O)c1cc2cc(C[C@](O)(CC(C)(C)c3ccc(F)cc3C(N)=O)C(F)(F)F)[nH]c2cn1  remaining binding (cell-free assay, competition with immobilised ligand; 1 µM): 100%
CN1CC(Oc2cnc(C#N)cc2-c2ccn3nc(NC(=O)C4CC4)cc3c2)C1  inhibition (enzyme activity, inhibitor; 1 µM): -21%
Cc1ccc(Nc2nccc(N(C)c3ccc4c(C)n(C)nc4c3)n2)cc1S(N)(=O)=O  inhibition (enzyme activity, inhibitor; 10 µM): 11%
Cc1sc(C(=O)NC2COC2)cc1-n1cc(NC(=O)Nc2c(F)cccc2Cl)cn1  remaining activity (enzyme activity, inhibitor; 10 µM): 93.6%
Cn1c(=O)n(-c2ccc(C(C)(C)C#N)cc2)c2c3cc(-c4cnc5ccccc5c4)ccc3ncc21  remaining activity (enzyme activity, inhibitor; 10 µM): 99%
Cn1cc(Cl)c2c(Oc3c(F)cc(Nc4cc(Cl)nc(N)n4)cc3F)ccnc21  remaining binding (cell-free assay, competition with immobilised ligand; 0.1 µM): 100%
CNC(=O)c1cc(Oc2ccc(NC(=O)Nc3ccc(Cl)c(C(F)(F)F)c3)cc2)ccn1  inhibition (enzyme activity, inhibitor; 0.3 µM): 4%
COc1cc2ncnc(Nc3ccc(Oc4ccccc4)cc3C)c2cc1OC  inhibition (enzyme activity, inhibitor; 1 µM): 4%
N#CCCc1ccc2c(c1)-c1[nH]c3ccc([N+](=O)[O-])cc3c1CC(=O)N2  remaining signal (cell-free assay; 0.5 µM): 83.4%
CCc1ccccc1C(=O)Nc1n[nH]c2c(C)c(F)c(C3C(C#N)=C(C)N(C)C(C)=C3C#N)cc12  remaining binding (cell-free assay, competition with immobilised ligand; 1 µM): 100%
O=C1Nc2ccc(Cl)cc2C1=Cc1cc(Cl)c(O)c(Cl)c1  remaining signal (cell-free assay; 0.5 µM): 100%
O=C(Nc1cnn(-c2csc(C(=O)NC3COC3)c2)c1)Nc1c(F)cccc1Cl  remaining activity (enzyme activity, inhibitor; 5 µM): 99.8%
Nc1cnc(N2CCc3cc(S(=O)(=O)Nc4c(F)cc(Cl)cc4F)cc(N4CCCC4=O)c32)nc1  remaining binding (cell-free assay, competition with immobilised ligand; 1 µM): 100%
Cc1ccc(NC(=O)c2ccc(C)c(C(F)(F)F)c2)cc1C#Cc1nn(C2CCC(O)CC2)c2ncnc(N)c12 (stereo not shown)  remaining signal (cell-free assay; 10 µM): 104%
O=C1CCc2cc(Nc3cc(OC4CCOCC4)c([N+](=O)[O-])cc3Cl)ccc2N1  remaining binding (cell-free assay, competition with immobilised ligand; 1 µM): 99%
CC(C)c1ccc(NC(=O)c2cccs2)c(-c2nc3ccccc3[nH]c2=O)c1  activity vs control (enzyme activity, inhibitor; 1 µM): 103%
C=CC(=O)Nc1cc(Nc2nccc(Nc3cc(Cl)c(F)cc3C(C)(C)O)n2)c(OC)cc1N1CC[C@@H](N(C)C)C1  inhibition (enzyme activity, inhibitor; 1 µM): 4%
CCN(CC)CCNC(=O)c1c(C)[nH]c(/C=C2\C(=O)Nc3ccc(F)cc32)c1C  inhibition (enzyme activity, inhibitor; 10 µM): 15%
Cc1ncc([N+](=O)[O-])n1C(=NO)c1ccccc1C(F)(F)F  inhibition (enzyme activity, inhibitor; 10 µM): 21.4%
CS(=O)(=O)Nc1cccc(-c2csc(NC(=O)CSc3nc4nccnc4c(=O)n3CCc3ccccc3)n2)c1  inhibition (enzyme activity, inhibitor; 10 µM): 1%
CN(C)C1CCN(CC#Cc2nn(C3CCCC3)c3nc(NCc4ccccc4)ncc23)C1 (stereo not shown)  inhibition (enzyme activity, inhibitor, FRET; 1 µM): -2%
Cc1cc(NC(=O)c2cccc3cc(-c4cccc5[nH]nc(N)c45)ccc23)ccc1F  activity vs control (enzyme activity, inhibitor; 0.1 µM): 95%
Cn1nc(C(=O)NCc2ccc(C(=O)O)cc2)cc1-c1ccc2[nH]ccc2c1  remaining binding (cell-free assay, competition with immobilised ligand; 0.1 µM): 55%
Nc1nc(NC2CCCCC2)sc1C(=O)c1ccccc1  remaining activity (enzyme activity, inhibitor; 10 µM): 96%
Oc1cccc(-c2nc(N3CCOCC3)c3oc4ncccc4c3n2)c1  remaining activity (enzyme activity, inhibitor; 10 µM): 90%
c1ccc(N2CCN(Cc3nc4ccccc4[nH]3)CC2)nc1  remaining binding (binding, competition with immobilised ligand; 1 µM): 100%
Cc1cnc(NC2CCOCC2)nc1-n1cnc(C(=O)NC(CN)c2cc(F)cc(Cl)c2)c1 (stereo not shown)  remaining activity (enzyme activity, inhibitor, radiometric; 1 µM): 108%
CNc1cccc2cc(C(=O)Nc3ccc(C(=O)O)cc3)c(=O)[nH]c12  inhibition (enzyme activity, inhibitor; 10 µM): 11%
FC(F)(F)Oc1cccc(-c2cnc3ccc(-c4ccncc4)nn23)c1  activity vs control (enzyme activity, inhibitor, radiometric; 5 µM): 96%
COc1cc(Nc2cnc(C#N)c(O[C@H](C)CN(C)C)n2)ncc1-c1cnn(C)c1  remaining activity (enzyme activity, inhibitor, radiometric; 1 µM): 112%
